From ChEMBL document CHEMBL3526029, “Disposition and metabolism of GSK2251052 in humans: a novel boron-containing antibiotic” (Drug Metab Dispos, 2013)

Key:
Blood = assay: Tmax in healthy human whole blood assessed as radioactivity at 1500 mg, iv infusion for 1 hr as single dose; type: ADME, organism-based; conditions: in vivo
In short: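 Healthy men got a single 1500 mg [14C] dose by 1 h i.v. infusion. K2EDTA blood was sampled up to 336 h. Radioactivity in blood and plasma was measured by LSC, with AMS for plasma below LLQ. Parent and M3 were measured by LC/MS/MS (5–10,000 ng/ml range). Noncompartmental analysis used actual times, with t1/2 = ln2/λz and Tmax observed directly, timed from infusion start.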

[1] = Drug recovery in healthy human urine at 1500 mg, iv infusion for 1 hr as single dose after 96 hrs; type: ADME, organism-based; conditions: read-out: Drug recovery
[2] = Drug recovery in healthy human urine at 1500 mg, iv infusion for 1 hr as single dose after 120 hrs; type: ADME, organism-based; conditions: read-out: Drug recovery
[3] = Drug metabolism in cynomolgus monkey liver S9 fraction assessed as (S)-3-(3-(aminomethyl)-1-hydroxy-1,3-dihydrobenzo[c][1,2]oxaborol-7-yloxy)propanoicacid formation at 50 to 500 uM after 3 hrs by liquid scintillation counting in presence of NADPH regeneration system; type: ADME, subcellular, Macaca fascicularis; conditions: s9, 3 h
[4] = Drug recovery in healthy human feces at 1500 mg, iv infusion for 1 hr as single dose after 168 hrs; type: ADME, organism-based; conditions: faeces, read-out: Drug recovery
Plasma [5] = assay: AUC (0 to infinity) in healthy human plasma assessed as radioactivity at 1500 mg, iv infusion for 1 hr as single dose; type: ADME, organism-based; set-up: dose 1500 mg, time infinity, route intravenous; conditions: in vivo
In short: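 Six fasted healthy men received 1500 mg [14C]GSK2251052 as a 1-h i.v. infusion. Blood and plasma were sampled from predose to 336 h after infusion start. Radioactivity was counted by LSC; plasma below 870 ng eq/ml was reanalysed by accelerator MS, with predose background subtracted. Noncompartmental analysis used actual sampling times, linear-up/log-down trapezoids and CL = dose/AUC(0-∞).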

Plasma [6] = assay: Volume of distribution at steady state in healthy human plasma assessed as radioactivity at 1500 mg, iv infusion for 1 hr as single dose; type: ADME, organism-based; conditions: in vivo
In short: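 Healthy males got a 1500 mg [14C] dose as a 1-h IV infusion. K2EDTA blood was taken at serial times to 336 h. Radioactivity in blood and plasma was measured by LSC; plasma below 870 ng eq/ml was re-measured by accelerator mass spectrometry. Vss = CL × MRT, with CL = dose/AUC(0-∞), from noncompartmental analysis on actual times.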

[7] = Total drug recovery in healthy human at 1500 mg, iv infusion for 1 hr as single dose after 24 hrs; type: ADME, organism-based; conditions: in vivo, read-out: Drug recovery
In short: (§1)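 Six healthy adult males, fasted ≥10 h, got one 1500 mg [14C]GSK2251052 dose ([…], 0.56 MBq) as a constant-rate 1-h IV infusion in 0.9% NaCl. Urine was collected at 0–6, 6–12 and 12–24 h, then in 24-h blocks to 336 h; feces in 24-h blocks. Urine was counted directly by LSC; feces were homogenized and combusted in duplicate before LSC. Cumulative recovery is given as mean % of dose.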

[8] = Total drug recovery in healthy human at 1500 mg, iv infusion for 1 hr as single dose after 96 hrs; type: ADME, organism-based; conditions: in vivo, read-out: Drug recovery; in short: as §1
[9] = Total drug recovery in healthy human at 1500 mg, iv infusion for 1 hr as single dose after 120 hrs; type: ADME, organism-based; conditions: in vivo, read-out: Drug recovery
[10] = Total drug recovery in healthy human at 1500 mg, iv infusion for 1 hr as single dose after 144 hrs; type: ADME, organism-based; conditions: in vivo, read-out: Drug recovery
[11] = Total drug recovery in healthy human at 1500 mg, iv infusion for 1 hr as single dose after 264 hrs; type: ADME, organism-based; conditions: in vivo, read-out: Drug recovery; in short: as §1
[12] = Total drug recovery in healthy human at 1500 mg, iv infusion for 1 hr as single dose after 288 hrs; type: ADME, organism-based; conditions: in vivo, read-out: Drug recovery; in short: as §1
[13] = Drug metabolism in healthy human urine assessed as 2-(2-amino-1-hydroxyethyl)-6-(3-hydroxypropoxy)phenol formation at 1500 mg, iv infusion for 1 hr as single dose by mass spectrometry; type: ADME, organism-based; conditions: in vivo
In short: (§2)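 Urine was collected through 336 h after a 1500 mg [14C] i.v. 1-h infusion to six men. Samples were pooled by weight (0–120 h per subject; 120–336 h composite) and centrifuged. Profiling used HPLC (Atlantis T3, ammonium acetate pH 4.5/methanol, 30°C) with fraction radioactivity counting. Identity came from Orbitrap positive-ion accurate mass. Values were given as % dose, corrected for recovery.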

[14] = Drug metabolism in healthy human urine assessed as (S)-3-(3-(aminomethyl)-1-hydroxy-1,3-dihydrobenzo[c][1,2]oxaborol-7-yloxy)propanoicacid formation at 1500 mg, iv infusion for 1 hr as single dose by mass spectrometry; type: ADME, organism-based; conditions: in vivo; in short: as §2
[15] = Drug recovery in healthy human urine assessed as total radioactivity at 1500 mg, iv infusion for 1 hr as single dose after 120 to 336 hrs by HPLC method; type: ADME, organism-based; conditions: in vivo, in the assay text read “0 to 120 hrs” for “120 to 336 hrs”
In short: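 Urine pooled by weight per subject over 0–120 h; 120–336 h pools from all subjects combined into one composite. Centrifuged at ~21,000g, then supernatant profiled by HPLC (Atlantis T3, ammonium acetate pH 4.5/methanol, 30°C) with radiochemical detection plus MS identification. Results are % of dose, corrected for centrifugation recovery measured by triplicate LSC.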

[16] = Drug recovery in healthy human feces assessed as total radioactivity at 1500 mg, iv infusion for 1 hr as single dose after 120 to 336 hrs by HPLC method; type: ADME, organism-based; conditions: in vivo, in the assay text read “0 to 120 hrs” for “120 to 336 hrs”
In short: (§3)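 Feces were collected at 24-h intervals through 336 h after a 1500 mg [14C] i.v. 1-h infusion. Samples were homogenised with water and duplicate aliquots combusted for LSC. For profiling, 0–120 h pools were extracted twice with acetonitrile:methanol:water:formic acid, reconstituted, and analysed by radio-HPLC. Values were reported as % dose.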

[17] = Drug metabolism in cynomolgus monkey lung S9 fraction assessed as (S)-3-(3-(aminomethyl)-1-hydroxy-1,3-dihydrobenzo[c][1,2]oxaborol-7-yloxy)propanoicacid formation at 50 to 500 uM after 3 hrs by liquid scintillation counting in presence of NAD+; type: ADME, Macaca fascicularis; conditions: s9, 3 h
In short: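 [14C]GSK2251052 was incubated in triplicate for 1 or 3 h at 37°C with 4 mg/ml S9 (monkey liver, lung or kidney; human liver), liver cytosol or liver microsomes and 7.5 mM NAD+. Buffer was pyrophosphate at pH 7.4, 8.4 or 8.8. Controls lacked cofactor or enzyme. Reactions were quenched with acetonitrile, counted by LSC, and pooled for radio-HPLC.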

[18] = Drug recovery in healthy human urine at 1500 mg, iv infusion for 1 hr as single dose after 240 hrs; type: ADME, organism-based; conditions: read-out: Drug recovery
[19] = Drug recovery in healthy human feces at 1500 mg, iv infusion for 1 hr as single dose after 120 hrs; type: ADME, organism-based; conditions: read-out: Drug recovery; in short: as §3
[20] = Drug recovery in healthy human feces at 1500 mg, iv infusion for 1 hr as single dose after 144 hrs; type: ADME, organism-based; conditions: read-out: Drug recovery

Tmax (Blood): 55 min | dose excreted at 96 h [1]: 81.1% | dose excreted at 120 h [2]: 83.4% | Drug metabolism [3]: metabolite_not_detected | dose excreted at 168 h [4]: 7.6% | AUC (Plasma [5]): 195 µg·h/mL | Vdss (Plasma [6]): 348 L | dose excreted at 24 h [7]: 51.3% | dose excreted at 96 h [8]: 87.5% | dose excreted at 120 h [9]: 90.7% | dose excreted at 144 h [10]: 92.6% | dose excreted at 264 h [11]: 97% | dose excreted at 288 h [12]: 97.4% | Drug recovery [13]: metabolite_detected | Drug recovery [14]: metabolite_detected | Drug recovery [15]: 83.1% | Drug recovery [16]: 6% | Drug metabolism [17]: metabolite_not_detected | dose excreted at 240 h [18]: 88.8% | dose excreted at 120 h [19]: 7.3% | dose excreted at 144 h [20]: 7.5%
Structure (SMILES): Cl.N[14CH2][C@H]1OB(O)c2c(OCCCO)cccc21
